Test results as given in ChEMBL document CHEMBL1131159, “Bis-cationic heteroaromatics as macrofilaricides: synthesis of bis-amidine and bis-guanylhydrazone derivatives of substituted imidazo[1,2-a]pyridines” (1998).
“And” between values parts separate entries of the source, which are not always exact repeats. Equal values may be shown once.

Experiments:
[1] = test system: Meriones unguiculatus; assay: Compound was tested for macrofilarial reduction at 12.5 mg/kg dosage by subcutaneous administration for a period of 5 days against Brugia pahangi (Brugia pahangi).; assay type: functional
In short: (§1)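 Jirds doubly infected with A. viteae and B. pahangi were dosed subcutaneously once daily on five successive days. Each series included a flubendazole positive control at 2.0 mg/day for 5 days. Jirds were killed 56 days later and worms of each species counted. Worm percentage was compared with untreated negative controls, and ≥60% reduction was scored as active.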

[2] = Compound was tested for macrofilarial reduction at 12.5 mg/kg dosage by subcutaneous administration for a period of 5 days against Acanthocheilonema viteae (Acanthocheilonema viteae); assay type: functional, Meriones unguiculatus; in short: as §1
[3] = test system: Meriones unguiculatus; assay: Compound was tested for macrofilarial reduction at 6.25 mg/kg dosage by subcutaneous administration for a period of 5 days against Brugia pahangi (Brugia pahangi).; assay type: functional; in short: as §1
[4] = test system: Meriones unguiculatus; assay: Compound was tested for macrofilarial reduction at 6.25 mg/kg dosage by subcutaneous administration for a period of 5 days against Acanthocheilonema viteae (Acanthocheilonema viteae); assay type: functional; in short: as §1
[5] = test system: Brugia pahangi; assay: Macrofilarial reduction at 100 mg/kg dosage by subcutaneous administration for a period of 5 days against Brugia pahangi; assay type: functional; in short: as §1
[6] = test system: Acanthocheilonema viteae; assay: Macrofilarial reduction at 100 mg/kg dosage by subcutaneous administration for a period of 5 days against Acanthocheilonema viteae; assay type: functional; in short: as §1
[7] = test system: Meriones unguiculatus; assay: Compound was tested for macrofilarial reduction at 50 mg/kg dosage by subcutaneous administration for a period of 5 days against Brugia pahangi (Brugia pahangi).; assay type: functional; in short: as §1
[8] = test system: Meriones unguiculatus; assay: Compound was tested for macrofilarial reduction at 25 mg/kg dosage by subcutaneous administration for a period of 5 days against Acanthocheilonema viteae (Acanthocheilonema viteae); assay type: functional; in short: as §1
[9] = test system: Meriones unguiculatus; assay: Compound was tested for macrofilarial reduction at 25 mg/kg dosage by subcutaneous administration for a period of 5 days against Brugia pahangi (Brugia pahangi).; assay type: functional; in short: as §1
[10] = test system: Meriones unguiculatus; assay: Compound was tested for macrofilarial reduction at 50 mg/kg dosage by subcutaneous administration for a period of 5 days against Acanthocheilonema viteae (Acanthocheilonema viteae); assay type: functional; in short: as §1
[11] = test system: Meriones unguiculatus; assay: Compound was tested for macrofilarial reduction at 100 mg/kg dosage by subcutaneous administration for a period of 5 days against Acanthocheilonema viteae (Acanthocheilonema viteae); Toxic; assay type: functional, organism-based; parameters: dose 100 mg/kg; in short: as §1
[12] = test system: Meriones unguiculatus; assay: Compound was tested for macrofilarial reduction at 100 mg/kg dosage by subcutaneous administration for a period of 5 days against Brugia pahangi (Brugia pahangi); Toxic; assay type: functional, organism-based; parameters: dose 100 mg/kg; in short: as §1
[13] = test system: Meriones unguiculatus; assay: Compound was tested for macrofilarial reduction at 100 mg/kg dosage by subcutaneous administration for a period of 5 days against Brugia pahangi (Brugia pahangi). * Toxicity noted at this dosage; assay type: functional; in short: as §1
[14] = test system: Meriones unguiculatus; assay: Compound was tested for macrofilarial reduction at 100 mg/kg dosage by subcutaneous administration for a period of 5 days against Acanthocheilonema viteae (Acanthocheilonema viteae) * Toxicity noted at this dosage; assay type: functional; in short: as §1
[15] = test system: Meriones unguiculatus; assay: Compound was tested for macrofilarial reduction at 3.12 mg/kg dosage by subcutaneous administration for a period of 5 days against Acanthocheilonema viteae (Acanthocheilonema viteae); assay type: functional; in short: as §1
[16] = test system: Meriones unguiculatus; assay: Compound was tested for macrofilarial reduction at 3.12 mg/kg dosage by subcutaneous administration for a period of 5 days against Brugia pahangi (Brugia pahangi).; assay type: functional; in short: as §1
[17] = test system: Meriones unguiculatus; assay: Compound was tested for macrofilarial reduction at 75 mg/kg dosage by subcutaneous administration for a period of 5 days against Acanthocheilonema viteae (Acanthocheilonema viteae); assay type: functional; in short: as §1
[18] = test system: Meriones unguiculatus; assay: Compound was tested for macrofilarial reduction at 1.56 mg/kg dosage by subcutaneous administration for a period of 5 days against Brugia pahangi (Brugia pahangi).; assay type: functional; in short: as §1
[19] = test system: Meriones unguiculatus; assay: Compound was tested for macrofilarial reduction at 75 mg/kg dosage by subcutaneous administration for a period of 5 days against Brugia pahangi (Brugia pahangi).; assay type: functional; in short: as §1
[20] = test system: Meriones unguiculatus; assay: Compound was tested for macrofilarial reduction at 1.56 mg/kg dosage by subcutaneous administration for a period of 5 days against Acanthocheilonema viteae (Acanthocheilonema viteae); assay type: functional; in short: as §1

| Compound | Reduction [5] [%] | Reduction [6] [%] | other results |
| --- | --- | --- | --- |
| N=C(/C=C/c1ccc(-c2cn3cc(/C=C/C(=N)N4CCOCC4)ccc3n2)cc1)N1CCOCC1 | – | – | Reduction [1]: 0%; Reduction [2]: 50% |
| N=C(/C=C/c1ccc(-c2cn3cc(/C=C/C(=N)N4CCCC4)ccc3n2)cc1)N1CCCC1 | – | – | Reduction [3]: 0%; Reduction [4]: 72% |
| C(/C=C/c1ccc(-c2cn3cc(/C=C/C=NNC4=NCCN4)ccc3n2)cc1)=NNC1=NCCN1 | 18 | 71 | – |
| C(/C=C/c1ccc(-c2cn3cc(/C=C/C=NNC4=NCCCN4)ccc3n2)cc1)=NNC1=NCCCN1 | – | – | Reduction [7]: 38%; Reduction [8]: 73%; Reduction [1]: 38%; Reduction [2]: 50%; Reduction [9]: 13%; Reduction [10]: 100%; Reduction ([6]; 100 mg/kg): 100% and 64% |
| C(=NNC1=NCCCN1)c1ccc(/C=C/c2cn3cc(C=NNC4=NCCCN4)ccc3n2)cc1 | 32 | 100 | – |
| C(=C\c1cn2cc(C3=NCCN3)ccc2n1)/c1ccc(C2=NCCN2)cc1 | – | – | Reduction [11]: Toxic; Reduction [12]: Toxic |
| N=C(c1ccc2nc(-c3ccccc3)cn2c1)N1CCCC1 | – | – | Reduction ([5]; 100 mg/kg): 25% and 0%; Reduction ([6]; 100 mg/kg): 60% and 27% |
| C(=NNC1=NCCS1)c1ccc(-c2cn3cc(C=NNC4=NCCS4)ccc3n2)cc1 | 38 | 0 | – |
| N=C(c1ccc(-c2cn3ccccc3n2)cc1)N1CCCC1 | 36 | 0 | – |
| N=C(NN=Cc1ccc(-c2cn3ccccc3n2)cc1)N1CCCC1 | 0 | 47 | – |
| N=C(c1ccc2nc(-c3ccccc3)cn2c1)N1CCOCC1 | 12 | 0 | – |
| N=C(NN=Cc1ccc(-c2cn3cc(C=NNC(=N)N4CCCC4)ccc3n2)cc1)N1CCCC1 | 0 | 60 | Reduction [13]: 0%; Reduction [14]: 73% |
| CC(C)NC(=N)NN=Cc1ccc(-c2cn3cc(C=NNC(=N)NC(C)C)ccc3n2)cc1 | 32 | 100 | – |
| C(=Cc1ccc(-c2cn3cc(C=CC4=NCCS4)ccc3n2)cc1)C1=NCCS1 | 0 | 0 | – |
| C(=NNC1=NCCN1)c1ccc(/C=C/c2cn3cc(C=NNC4=NCCN4)ccc3n2)cc1 | 4 | 24 | – |
| c1ccc(-c2cn3cc(C4=NCCN4)ccc3n2)cc1 | 42 | 0 | – |
| N=C(c1ccc(-c2cn3cc(C(=N)N4CCCC4)ccc3n2)cc1)N1CCCC1 | – | – | Reduction [15]: 39%; Reduction [16]: 0% |
| C(=NNC1=NCCN1)c1ccc(-c2cn3cc(C=NNC4=NCCN4)ccc3n2)cc1 | – | – | Reduction [7]: 0%; Reduction ([5]; 100 mg/kg): 18% and 11%; Reduction ([8]; 25 mg/kg): 82% and 73%; Reduction [1]: 0%; Reduction [2]: 82%; Reduction [10]: 100%; Reduction ([6]; 100 mg/kg): 100% and 78% |
| C(=NNC1=NCCCN1)c1ccc(-c2cn3cc(C=NNC4=NCCCN4)ccc3n2)cc1 | – | 100 | Reduction [15]: 88%; Reduction [7]: 0%; Reduction ([5]; 100 mg/kg): 9% and 0%; Reduction [17]: 100%; Reduction [18]: 16%; Reduction [19]: 0%; Reduction ([2]; 12.5 mg/kg): 100% and 64%; Reduction [9]: 0%; Reduction [16]: 11%; Reduction [10]: 100%; Reduction [20]: 73%; Reduction ([4]; 6.25 mg/kg): 100% and 75% |
| N=C(NN=Cc1ccc(-c2cn3ccccc3n2)cc1)N1CCOCC1 | 12 | 0 | – |
| C(=NNC1=NCCCN1)c1ccc2nc(C=NNC3=NCCCN3)cn2c1 | 5 | 0 | – |

| Compound | Reduction [5] [%] | Reduction [6] [%] | other results |
| --- | --- | --- | --- |
| C(=NNC1=NCCCN1)c1ccc(-c2cn3ccccc3n2)cc1 | 0 | 0 | – |
| Cc1ccc(S(=O)(=O)NN=Cc2ccc(-c3cn4cc(C=NNS(=O)(=O)c5ccc(C)cc5)ccc4n3)cc2)cc1 | 16 | 0 | – |
| C(=NNC1=NCCC1)c1ccc(-c2cn3cc(C=NNC4=NCCC4)ccc3n2)cc1 | 5 | 24 | – |
| C(=NNc1ccccn1)c1ccc(-c2cn3cc(C=NNc4ccccn4)ccc3n2)cc1 | 0 | 0 | – |
| Nc1ccc(C(=O)NN=Cc2ccc(-c3cn4cc(C=NNC(=O)c5ccc(N)cc5)ccc4n3)cc2)cc1 | 8 | 0 | – |
| CN1CCN(C(=N)/C=C/c2ccc(-c3cn4cc(/C=C/C(=N)N5CCN(C)CC5)ccc4n3)cc2)CC1 | – | – | Reduction [1]: 0%; Reduction [2]: 57% |
| C(=Cc1ccc(-c2cn3ccccc3n2)cc1)C1=NCCN1 | 18 | 28 | – |
| N=C(NN=Cc1ccc2nc(C=NNC(=N)N3CCCC3)cn2c1)N1CCCC1 | 5 | 0 | – |
| CC(C)NC(=N)c1ccc(/C=C/c2cn3cc(C(=N)NC(C)C)ccc3n2)cc1 | – | – | Reduction [11]: Toxic; Reduction [12]: Toxic |
| N=C(c1ccc(-c2cn3ccccc3n2)cc1)N1CCCCC1 | 15 | 0 | – |
| C(=Cc1ccc(-c2cn3ccccc3n2)cc1)C1=NCCS1 | 0 | 0 | – |
| N=C(c1ccc(-c2cn3ccccc3n2)cc1)N1CCOCC1 | 29 | 0 | – |
| C(=NNC1=NCCN1)c1ccc2nc(C=NNC3=NCCN3)cn2c1 | 5 | 5 | – |
| C(=NNC1=NCCCN1)c1ccc2nc(-c3ccccc3)cn2c1 | 0 | 30 | – |
| c1ccn2cc(-c3ccc(C4=NCCN4)cc3)nc2c1 | 8 | 20 | – |
| C(=NNC1=NCCN1)c1ccc(-c2cn3ccccc3n2)cc1 | 0 | 60 | – |
| c1ccn2cc(-c3ccc(C4=NCCCN4)cc3)nc2c1 | 0 | 0 | – |
| N=C(NN=C/C=C/c1ccc(-c2cn3cc(/C=C/C=NNC(=N)N4CCCC4)ccc3n2)cc1)N1CCCC1 | – | – | Reduction [1]: 38%; Reduction [2]: 50% |
| C(=NNC1=NCCN1)c1ccc2nc(-c3ccccc3)cn2c1 | 0 | 20 | – |
| N=C(c1ccc(/C=C/c2cn3cc(C(=N)N4CCCC4)ccc3n2)cc1)N1CCCC1 | – | – | Reduction [11]: Toxic; Reduction [12]: Toxic |
| c1cc(-c2cn3cc(C4=NCCN4)ccc3n2)ccc1C1=NCCN1 | 35 | 0 | – |
